Experimental data pooled from the literature.
CDK1 with cyclin A: Cyclin-dependent kinase 1, with cyclin A (CDK1, Homo sapiens, UniProt P06493)
CDK1 with cyclin B1: Cyclin-dependent kinase 1, with cyclin B1 (CDK1, Homo sapiens, UniProt P06493)
CDK1 with cyclin B: Cyclin-dependent kinase 1, with cyclin B (CDK1, Homo sapiens, UniProt P06493)
CDK1: Cyclin-dependent kinase 1 (CDK1, Homo sapiens, UniProt P06493)
CDK1 with cyclin E: Cyclin-dependent kinase 1, with cyclin E (CDK1, Homo sapiens, UniProt P06493)

Structure (SMILES)	target	effect on	mode	technique	tested at	endpoint	value
N#CCCc1ccc2c(c1)-c1[nH]c3ccc([N+](=O)[O-])cc3c1CC(=O)N2	CDK1 with cyclin A	cell-free assay			0.5 µM	remaining signal	24.8%
CC(C)(C)c1nc(-c2cccc(NS(=O)(=O)c3c(F)cccc3F)c2F)c(-c2ccnc(N)n2)s1	CDK1 with cyclin B1	enzyme activity	inhibitor	radiometric	1 µM	remaining activity	89%
O=Nc1c(-c2c(O)[nH]c3ccccc23)[nH]c2ccccc12	CDK1 with cyclin A	cell-free assay			0.5 µM	remaining signal	88.4%
CCN(CC)CCNC(=O)c1c(C)[nH]c(/C=C2\C(=O)Nc3ccc(F)cc32)c1C	CDK1 with cyclin B	enzyme activity	inhibitor		10 µM	inhibition	10%
Cc1cnc(NC2CCOCC2)nc1-n1cnc(C(=O)NC(CN)c2cc(F)cc(Cl)c2)c1 (stereo not drawn)	CDK1 with cyclin B	enzyme activity	inhibitor	radiometric	1 µM	remaining activity	20%
CC(C)n1cnc2c(Nc3cccc(Cl)c3)nc(NCCO)nc21	CDK1 with cyclin A	cell-free assay			0.5 µM	remaining signal	78.5%
CC(C)(C)c1nc2c(s1)c1nc(N)ncc1c1ccc(NS(=O)(=O)c3c(F)cccc3F)c(F)c12	Cyclin-dependent kinase 1, with cyclin E1 (CDK1, Homo sapiens, UniProt P06493)	enzyme activity	inhibitor	radiometric	1 µM	remaining activity	83%
CC(C)(O)[C@H]1CC[C@H](Nc2ccc3ncc(-c4cccc(C(F)(F)F)c4)n3n2)CC1	CDK1 with cyclin A	enzyme activity	inhibitor		1 µM	remaining activity	95.4%
O=C1Nc2ccc(Cl)cc2C1=Cc1cc(Cl)c(O)c(Cl)c1	CDK1 with cyclin A	cell-free assay			0.5 µM	remaining signal	91.9%
COc1cc(Cl)c(C(=O)N[C@@H](CN[C@H]2CC[C@@H](N)CC2)Cc2ccc(C#N)cc2)cc1-c1ccc(CN[C@H](C)c2ccc(C)cc2)o1	CDK1 with cyclin B	enzyme activity	inhibitor		1 µM	remaining activity	95%
COc1cc2ncnc(Nc3ccc(Oc4ccccc4)cc3C)c2cc1OC	CDK1 with cyclin B	enzyme activity	inhibitor		1 µM	inhibition	3%
CC/C(=N\NC(=O)NCc1cccc(O)c1)c1ccc(O)c(C)c1O	CDK1 with cyclin B1	enzyme activity	inhibitor		0.1 µM	inhibition	-14.8%
CNC(=O)c1cc(Oc2ccc(NC(=O)Nc3ccc(Cl)c(C(F)(F)F)c3)cc2)ccn1	CDK1 with cyclin B	enzyme activity	inhibitor		10 µM	inhibition	10%
COc1cccc2c(NCc3ccccc3)nc(-n3c(N)nc4ccccc43)nc12	CDK1	target engagement in cells	inhibitor	chemoproteomics	20 mM	inhibition	-2.6%
CCCOc1ccc(OC)c(F)c1C(=O)c1ccc(C(=O)N[C@@H]2CNC[C@H]2NC(=O)c2ccc3[nH]ncc3c2)cc1	CDK1 with cyclin B	enzyme activity	inhibitor		10 µM	remaining activity	102%
Cc1ccc(C(=O)NCc2ccsc2)cc1C#Cc1cn(C(C)C)c2ncnc(N)c12	CDK1 with cyclin B	enzyme activity	inhibitor		1 µM	activity vs control	100%
O=C(Nc1cnn(-c2csc(C(=O)NC3COC3)c2)c1)Nc1ccccc1Cl	CDK1 with cyclin E	enzyme activity	inhibitor		5 µM	remaining activity	94.7%
Nc1nc(Nc2ccc(S(N)(=O)=O)cc2)sc1C(=O)c1ccccc1[N+](=O)[O-]	CDK1	enzyme activity	inhibitor		0.1 µM	inhibition	90 to 93%
CC(C)[C@H](CO)Nc1nc(Nc2cccc(Cl)c2)c2ncn(C(C)C)c2n1	CDK1 with cyclin B	cell-free assay			0.5 µM	remaining signal	34.9%
Cc1ccc(Nc2nccc(N(C)c3ccc4c(C)n(C)nc4c3)n2)cc1S(N)(=O)=O	CDK1 with cyclin B	enzyme activity	inhibitor		10 µM	inhibition	29%
CCOc1cc(-c2nncn2C)ccc1Nc1ncc2cc(C)nc(NCC(C)(C)C)c2n1	CDK1 with cyclin B	enzyme activity	inhibitor	FRET	1 µM	inhibition	30%
O=C1NC(=O)c2c1c1c3ccccc3[nH]c1n1cncc21	CDK1 with cyclin B	cell-free assay			0.5 µM	remaining signal	85.5%
CC(C)c1ccc(NC(=O)c2cccs2)c(-c2nc3ccccc3[nH]c2=O)c1	CDK1 with cyclin B	enzyme activity	inhibitor		1 µM	activity vs control	107%
Cc1sc(C(=O)NC2COC2)cc1-n1cc(NC(=O)Nc2c(F)cccc2Cl)cn1	CDK1 with cyclin A	enzyme activity	inhibitor		10 µM	remaining activity	105%
COc1cc(OC)c(C=C2C(O)=Nc3ccccc32)c(OC)c1	CDK1 with cyclin B	cell-free assay			0.5 µM	remaining signal	83%
CNCc1ccc(-c2cc(-c3nc(-c4ccc(S(=O)(=O)C(C)C)cc4)cnc3N)on2)cc1	CDK1 with cyclin B	enzyme activity	inhibitor		0.4 µM	inhibition	0%
O=C1NC(=O)c2cc(Nc3ccc(F)cc3)c(Nc3ccc(F)cc3)cc21	CDK1 with cyclin A	cell-free assay			0.5 µM	remaining signal	96.1%
CCCCNc1ncc2c(-c3ccc(F)cc3)nn(C[C@H]3CC[C@H](N)CC3)c2n1	CDK1	target engagement in cells	inhibitor	chemoproteomics	20 mM	inhibition	4.2%
CCN(CC)c1ccc(C2=NNC(=O)CC2C)cc1[N+](=O)[O-] (stereo not drawn)	CDK1 with cyclin B	enzyme activity	inhibitor		10 µM	remaining activity	111%
O=C(Nc1cnn(-c2csc(C(=O)NC3COC3)c2)c1)Nc1c(F)cccc1Cl	CDK1 with cyclin E	enzyme activity	inhibitor		5 µM	remaining activity	98.4%
